Compound activity deposited in PubChem BioAssay by several laboratories.
This is a sample that favours compounds with a hit; in the whole collection about 6.4% have one here.
HUVEC inhibit = blocks proliferation of human endothelial cells | viability, % at 10 µM (by protocol) | HUVEC proliferation, CellTiter-Glo luminescence, 72 h; active compounds read low | 86,000 compounds, 1.1% hits;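 active = viability at or below 30%; inactive = viability above 30%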;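 note: 100% = median luminescence of DMSO-only cell control wells on each plate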
Ecoli WT expand = growth inhibitors of E. coli BW25113 wild type | OD600 absorbance | growth inhibition, % at 100 µM | 98,000 compounds, 0.15% hits | AID 710;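 active = growth inhibition above about 50% at one test dose, limit read from the data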;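 note: growth measured after 20 h incubation at 37 °C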
tolC growth inh = growth inhibitors of E. coli BW25113 tolC mutant. 65,000 compounds, 2.2% hits. OD615. growth inhibition, % at 10 µM (by protocol);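 active = growth inhibition at or above a cutoff equal to the mean over every tested compound plus 3 SD, cut at about 60% in these data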;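 note: growth measured after 20 h incubation at 37 °C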
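Signal: optical density read at 615 nm; Assay system: E. coli ΔtolC::kan strain BW25113; Times: 20 h incubation with compound, 37 °C; Dosing: 10 µM final, single dose.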
H69AR growth 86K = growth inhibitors of human H69AR lung tumor cells; H69AR lung tumor viability, ATP luminescence, 72 h; active compounds read low; viability, % at 10 µM; 85,000 compounds, 6% hits; AID 598;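 active = viability at or below 40%; inactive = viability above 40%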;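 note: multidrug resistant small cell line overexpressing MRP-1 efflux transporter; 100% = mean luminescence of untreated control wells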
Lung fibro prol = blocks proliferation of human lung fibroblasts; LL 47 human lung fibroblast viability, ATP luminescence; active compounds read low; viability, % at 10 µM; 85,000 compounds, 1.1% hits; AID 719;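 active = viability at or below 50% in the single dose screen; inactive = viability above 50%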;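 note: compound exposure lasted 72 h before the ATP readout; 100% = median luminescence of untreated cell-only wells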
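Test system: LL 47 human lung fibroblasts / Incubation: 72 h compound exposure at 37 °C after overnight plating / Technique: luminescent ATP detection, CellTiter-Glo / Compound dosing: 0.1% DMSO in all compound wells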
Jurkat tox 60K = reduces viability or proliferation of Jurkat cells; 56,000 compounds, 1.2% hits; AID 463; inhibition, % at 4 µM; Jurkat E6.1 viability, ATP luminescence, 48 h;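 active = inhibition above the mean inhibition of all tested compounds plus 3 SD, cut at about 28% in these data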
* marks the source's active call; other numbers are inactive results; . = not tested or not shown.

SMILES	HUVEC inhibit	Ecoli WT expand	tolC growth inh	H69AR growth 86K	Lung fibro prol	Jurkat tox 60K
COc1ccc(OC)c(NS(=O)(=O)c2ccc(SC)cc2)c1	62.1	-8.0	3.1	13.9*	84.1	78.0*
Cc1ccccc1-c1cc(-c2ccccc2O)n[nH]1	41.8	26.0	100.0*	32.8*	76.9	-13.8
OC(c1cccc(OCc2ccccc2)c1)c1nnc(-c2ccccc2)o1 (configuration not stated)	65.1	-10.0	74.7*	87.1	109.1	9.8
COc1cc([N+](=O)[O-])ccc1NC(=O)C[n+]1ccccc1C	.	8.0	.	.	.	.
Cc1cc(NC(=O)c2ccoc2C)no1	83.1	.	.	70.5	91.1	.
CC1(C)CC(=O)C(C=NCCN2CCN(C(=O)C34CC5CC(CC(C5)C3)C4)CC2)=C(O)C1	98.2	.	5.3	89.4	100.5	.
CCCCCCOc1ccc(/C(N)=N/O)cc1	79.7	21.0	4.7	35.3*	92.2	97.3*
Cc1cccc(NC(=O)CSc2nnc([C@@H]3CCCN3C(=O)OC(C)(C)C)o2)c1C	76.3	13.0	-5.3	1.4*	90.9	-8.3
O=C(Nc1cccc(NC(=O)c2ccc(-c3cccc(Br)c3)o2)c1)c1ccco1	60.7	-34.0	33.2	25.3*	103.6	1.2
COc1ccc(N2CCN(c3oc(COc4ccccc4)nc3C#N)CC2)cc1	106.9	-10.0	23.2	94.5	101.7	.
CCCCn1nc(NC(=O)c2cccs2)c2cc3cc(OC)ccc3nc21	80.2	-13.0	63.4*	56.5	100.9	-0.6
COc1ccc(-c2nc3cc(NC(=O)Cc4ccc(OC)c(OC)c4)ccc3o2)cc1	81.8	-7.0	21.8	81.2	92.3	72.7*
Cc1noc(C)c1C(=O)OCC(=O)c1c(N)n(CC(C)C)c(=O)n(C)c1=O	87.9	-7.0	0.7	85.5	95.0	-3.7
CC(C)n1nnnc1-c1cc(Cl)cc(Cl)c1	.	2.0	.	.	.	.
CCOc1ccccc1-c1nc(-c2cc3ccc(C)cc3[nH]c2=O)no1	89.4	-14.0	-0.8	39.8*	100.1	.
C#CCOC(=O)c1ccc(-n2cncn2)nc1	94.7	5.0	.	99.7	111.0	.
N#CCc1nc(CSc2nc3ccccc3o2)cs1	107.7	9.0	4.0	91.3	101.8	4.9
CCCn1c(C(C)NC(=O)c2ccccc2)nc2ccccc21 (configuration not stated)	.	.	5.5	.	.	.
Cc1ccccc1-n1c(=O)/c(=C\c2ccco2)s/c1=C(/C#N)C(=O)Nc1ccccc1	84.7	-13.0	9.1	52.2	88.5	.
COc1cc(NC(=O)c2cc(CC(C)C)on2)c(OC)cc1Cl	95.6	-2.0	67.9*	86.4	87.5	-4.5
N#CC1=C(N)Oc2cc(N)ccc2C1C1CC=CCC1 (configuration not stated)	61.5	13.0	1.3	29.1*	95.8	55.9*
Cc1cc(C)n(-c2nc3ccccc3nc2N2CCCC2)n1	105.3	-1.0	.	80.5	97.9	.
CCOC(=O)N1CCN(C(=O)c2ccc(Cl)c(S(=O)(=O)Nc3ccccc3)c2)CC1	95.1	1.0	3.2	31.6*	103.5	10.6
Oc1ccc(CNCC2COc3ccccc3O2)cc1 (configuration not stated)	.	6.0	.	.	.	.
COc1cccc(NC(=O)N(CCCN2CCOCC2)C(C)c2cc3ccccc3o2)c1 (configuration not stated)	83.8	3.0	.	32.4*	90.0	.
SMILES	HUVEC inhibit	Ecoli WT expand	tolC growth inh	H69AR growth 86K	Lung fibro prol	Jurkat tox 60K
Cc1nnc2sc(-c3cc4ccccc4o3)nn12	98.7	.	-15.1	91.3	107.7	6.8
COc1cc(NC(=O)c2ccc3c(c2)OCO3)ccc1NC(=O)C(C)C	92.4	-8.0	-11.1	72.5	100.7	98.4*
CC1(C)Cc2c(sc3c2c(=N)n(Cc2ccco2)c(=O)n3Cc2ccc(Cl)cc2)CO1	99.6	-20.0	63.9*	77.7	94.1	.
Cc1cc(-c2ccccc2)n(-c2ccc(C(=O)N3CCN(c4ncccn4)CC3)cc2)n1	81.7	-3.0	10.6	46.1	101.0	1.2
O=C(Nc1ccc(Cl)c(Cl)c1)Oc1ccc(NC(=O)c2ccco2)cc1	.	25.0	.	.	.	.
CCOC(=O)c1[nH]c2cc(OC)c(OC)cc2c1NC(=O)c1ccc2c(c1)OCO2	88.4	-7.0	15.0	26.1*	68.1	.
CCCCn1nc(C(=O)N[C@@H](CCSC)c2nc3ccccc3[nH]2)c2ccccc2c1=O	75.6	-9.0	.	36.1*	97.0	.
